Experimental data taken from article PMC9257424 (The Journal of Biological Chemistry, 2022).
“Also recorded” adds a separate entry of the source.

Columns and labels:
[1] = target: T1, L. blandensis dGTPase (WT) (Leeuwenhoekiella blandensis, UniProt A3XHN1); assay: Enzyme-coupled dGTPase activity assay, WT enzyme; type: biochemical
T1 sequence (A3XHN1 3-442): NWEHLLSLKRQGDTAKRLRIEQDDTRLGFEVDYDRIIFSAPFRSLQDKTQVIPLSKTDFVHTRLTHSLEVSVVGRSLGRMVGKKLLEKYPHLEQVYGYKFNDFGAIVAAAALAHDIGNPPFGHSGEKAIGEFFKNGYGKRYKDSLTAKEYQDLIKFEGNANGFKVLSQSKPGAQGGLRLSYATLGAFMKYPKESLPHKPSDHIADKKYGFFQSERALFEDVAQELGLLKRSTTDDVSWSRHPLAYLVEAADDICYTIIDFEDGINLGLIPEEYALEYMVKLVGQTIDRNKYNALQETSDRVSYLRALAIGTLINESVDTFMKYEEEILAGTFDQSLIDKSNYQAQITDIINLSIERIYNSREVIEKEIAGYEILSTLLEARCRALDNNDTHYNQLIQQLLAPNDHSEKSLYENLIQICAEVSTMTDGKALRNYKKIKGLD

[2] = target: T2, L. blandensis dGTPase R28A (Leeuwenhoekiella blandensis, UniProt A3XHN1, R28A); assay: Enzyme-coupled dGTPase activity assay, R28A mutant; type: biochemical; settings: dATP titration at 1 mM dGTP
T2 sequence (A3XHN1 3-442 R28A): T1 sequence (A3XHN1 3-442)
How it was run: (§1)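 Variants of residues 3–442 were made by site-directed mutagenesis, expressed in E. coli BL21(DE3), and purified by Ni–NTA and size exclusion. dATP was serially diluted into buffer containing 1 mM dGTP (100 mM Tris pH 8, 5 mM MgCl2, 125 μM MnCl2, 5 mM phosphate). Reactions started with 1:1 addition of a 2× mix (~120 nM monomer, PNP, XOD). A297 was read at 25 °C, converted to v0/[E]t, and kcat,app versus dATP was Hill-fitted for K1/2.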

[3] = system: L. blandensis dGTPase R37A; assay: Enzyme-coupled dGTPase activity assay, R37A mutant; type: biochemical, Leeuwenhoekiella blandensis; settings: dATP titration at 1 mM dGTP
How it was run: as §1

[4] = target: T1, L. blandensis dGTPase (WT); assay: HPLC dGTPase activity assay, WT enzyme; type: biochemical; settings: mixture of eight standard dNTPs and NTPs, 1 mM each, 1 h
[5] = target: T3, L. blandensis dGTPase F40N (Leeuwenhoekiella blandensis, UniProt A3XHN1, F40N); assay: Enzyme-coupled dGTPase activity assay, F40N mutant; type: biochemical; settings: dATP titration at 1 mM dGTP
T3 sequence (A3XHN1 3-442 F40N): T1 sequence (A3XHN1 3-442)
How it was run: as §1

[6] = target: T4, L. blandensis dGTPase V74Q (Leeuwenhoekiella blandensis, UniProt A3XHN1, V74Q); assay: Enzyme-coupled dGTPase activity assay, V74Q mutant; type: biochemical
T4 sequence (A3XHN1 3-442 V74Q): T1 sequence (A3XHN1 3-442)
How it was run: as §1

[7] = target: Leeuwenhoekiella blandensis MED217 dGTPase (SAMHD1 homolog), wild type, residues 3 to 442 (Leeuwenhoekiella blandensis MED217); assay: crystal structure
[8] = target: Leeuwenhoekiella blandensis MED217 dGTPase (SAMHD1 homolog), wild type, residues 3 to 442 (Leeuwenhoekiella blandensis MED217); assay: cryo-EM structure

Compound | EC50 [1] [µM] | increase of dGTPase kcat by dATP ([1]; WT, 500 µM dATP versus dGTP-only) [%] | fold activation of turnover rate by dATP ([1]; WT, calculated with n^H = 2, dGTP concentration at saturation) [fold] | fold activation of turnover rate by dATP ([1]; WT, calculated with n^H = 2, dGTP less than ~160 µM) | n^H (Hill coefficient) of activation by dATP ([1]; WT, dATP titration at 1 mM dGTP) | activation by dATP [2] | activation by dATP [3] | hydrolysis as substrate [4] | activation by dATP [5] | EC50 [6] [µM] | stoichiometry N [7] | stoichiometry N [8]
Nc1ncnc2c1ncn2[C@H]1C[C@H](O)[C@@H](COP(=O)(O)OP(=O)(O)OP(=O)(O)O)O1 [dATP] | 36 ± 3 | ~50 | ~1.6 | more than threefold | 1.3 ± 0.1 | eliminate activation by dATP; also recorded: not activated by dATP | eliminate activation by dATP; also recorded: not activated by dATP | not used as a substrate | eliminated allosteric activation by dATP | 180 ± 16 | – | –
Leeuwenhoekiella blandensis MED217 dGTPase (SAMHD1 homolog), wild type, residues 3 to 442 (enzyme) | – | – | – | – | – | – | – | – | – | – | 6 | 6
